Columns and labels:
[1] = tested on: Rattus norvegicus; test: Antiinflammatory activity in rat assessed as inhibition of carrageenan-induced paw edema administered into pad of right hind paw 1 hr before carrageenan challenge measured after 4 hrs relative to phenylbutazone; type: functional; conditions: in the assay text read “administered po” for “administered into pad of right hind paw”
Summary of the method: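 Female rats, 80-90 g, gavaged with test material in 1 mL aqueous vehicle. One hour later, 0.05 mL of 1% carrageenan in 0.9% NaCl injected into the right hind paw pad. Rats killed 4 h after dosing. Both hind paws weighed, and the percent weight increase of the inflamed paw calculated. Six rats per group. Phenylbutazone standard usually at 3.6, 11 and 33 mg/kg.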

[2] = tested on: Mus musculus; test: Analgesic activity in po dosed mouse assessed as inhibition of phenylquinone-induced writhing measured up to 10 mins relative to aspirin; type: functional
Summary of the method: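 Male mice, 18-20 g, dosed orally in aqueous vehicle at time zero. Writhing induced 20 min later by ip injection of 0.25 mL 0.02% phenylquinone, then counted over the next 10 min. Groups of usually 8-10 mice. Aspirin standard given at 16.5, 50 and 150 mg/kg. Relative potency determined graphically or by Finney's methods.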

[3] = tested on: Rattus norvegicus; test: Antiarthritic activity in po dosed rat assessed as inhibition of adjuvant-induced arthritis administered twice daily for 17 days measured on day 18 relative to indomethacin
[4] = tested on: Rattus norvegicus; test: Antiinflammatory activity in po dosed rat assessed as inhibition of carrageenan immersed cotton pellet-induced granuloma administered daily once for 7 days measured one day after last dose relative to indomethacin; type: functional
Summary of the method: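 Two 50-mg cotton pellets, soaked 24 h in 1% carrageenan, dried, then dipped in 1% penicillin G/1% streptomycin, implanted sc dorso-lumbar in 180-200 g rats (one sex per test). Daily oral dosing for 7 days. Next day, pellets with granulomas removed, dried 24 h at 100 °C, weighed. Usually nine rats/group. Indomethacin standard at 0.5, 1, 2, 4 mg/kg/day.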

For COC(=O)Cc1ccc2c(=O)c3ccccc3ccc2c1, the Ratio [1] was 3 and the Ratio [2] was <1.
Work on CC(C(=O)[O-])c1ccc2c(=O)c3ccccc3ccc2c1.[Na+] (stereo not drawn) yielded a Ratio [1] of 62.
Work on CC(C)(C(=O)O)c1ccc2c(=O)c3ccccc3ccc2c1 yielded a Ratio [1] of 0.5.
In the case of C=C(C(=O)O)c1ccc2c(=O)c3ccccc3ccc2c1, the Ratio [1] is reported as 4 and the Ratio [2] is reported as 1.
For COC(=O)C(C)c1ccc2c(=O)c3ccccc3ccc2c1 (stereo not drawn), the Ratio [1] was 15 and the Ratio [3] was 2.
With O=C(O)Cc1ccc2c(=O)c3ccccc3ccc2c1 the Ratio [1] was 6, the Ratio [2] was 2 and the Ratio [4] was 0.1. It also gave a Ratio [3] of 0.1.
Compound CC(C(=O)O)c1ccc2c(=O)c3ccccc3ccc2c1 (racemic) has a Ratio [1] of 44 and a Ratio [2] of 12.
CCC(C(=O)O)c1ccc2c(=O)c3ccccc3ccc2c1 (racemic) gave a Ratio [1] of 7 and a Ratio [2] of 2.
COC(=O)C(C)c1ccc2c(=O)c3ccccc3ccc2c1 (racemic) gave a Ratio [1] of 11 and a Ratio [2] of 2.
Work on CC(C)CCOC(=O)C(C)c1ccc2c(=O)c3ccccc3ccc2c1 (racemic) yielded a Ratio [1] of 6 and a Ratio [2] of 1.7.
In the case of CCCCCCCCCCCCOC(=O)C(C)c1ccc2c(=O)c3ccccc3ccc2c1 (racemic), the Ratio [1] is reported as 15 and the Ratio [2] is reported as <0.5.
With CCCCCCCCCCCCCCCCCCCCOC(=O)C(C)c1ccc2c(=O)c3ccccc3ccc2c1 (racemic) the Ratio [1] was “<=1” and the Ratio [2] was <0.5.
Compound CC(C(=O)OCCN(C)C)c1ccc2c(=O)c3ccccc3ccc2c1 (racemic) has a Ratio [1] of 30 and a Ratio [2] of 7.
In the case of CCN(C)CCOC(=O)C(C)c1ccc2c(=O)c3ccccc3ccc2c1 (racemic), the Ratio [1] is reported as 20 and the Ratio [2] is reported as <2.
With CCN(CC)CCOC(=O)C(C)c1ccc2c(=O)c3ccccc3ccc2c1.Cl (racemic) the Ratio [1] was 14 and the Ratio [2] was 10.
CC(C(=O)OCCN1CCCCC1)c1ccc2c(=O)c3ccccc3ccc2c1 (racemic) was tested, and the Ratio [1] was 15 and the Ratio [2] was <2.
In the case of CC(C(=O)OCCN1CCOCC1)c1ccc2c(=O)c3ccccc3ccc2c1.Cl (racemic), the Ratio [1] is reported as 9 and the Ratio [2] is reported as <1.
In the case of CC(C(=O)OCCCCN(C)C)c1ccc2c(=O)c3ccccc3ccc2c1 (racemic), the Ratio [1] is reported as 7 and the Ratio [2] is reported as <3.
CC(O)(C(=O)O)c1ccc2c(=O)c3ccccc3ccc2c1 (racemic) was tested, and the Ratio [1] was <0.5 and the Ratio [2] was 1.5.
CC(C(=O)O)c1ccc2c(=O)c3ccccc3ccc2c1 (single isomer, unassigned; (+)) gave a Ratio [1] of 68 and a Ratio [2] of 20.
CC(C(=O)OCCN(C)C)c1ccc2c(=O)c3ccccc3ccc2c1 (single isomer, unassigned; (+)) was tested, and the Ratio [1] was 45.
CC(C(=O)O)c1ccc2c(=O)c3ccccc3ccc2c1 (single isomer, unassigned; (-)) gave a Ratio [1] of 1.5 and a Ratio [2] of 1.5.
